Data: ChEMBL document CHEMBL4354843, “Structure-Based Design of a Potent and Selective Covalent Inhibitor for SRC Kinase That Targets a P-Loop Cysteine” (J Med Chem, 2020)
The source made the active and inactive calls. The rule behind the calls is not given here.

Key:
[1] = target: Dual specificity mitogen-activated protein kinase kinase 7 (Homo sapiens) (UniProt O14733); assay: Binding affinity to wild-type human full length MKK7 (M1 to R419 residues) expressed in mammalian expression system assessed as residual binding level at 1 uM by Kinomescan method relative to control
Procedure, shortened: (§1)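 KinomeScan, an active site-directed competition binding panel of 468 kinases. The test compound was at 1 μM. The readout is remaining kinase binding as a percentage of the DMSO control. Scores above 35% were treated as weak binding and not listed.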

[2] = target: Cyclin-dependent kinase 3 (Homo sapiens) (UniProt Q00526); assay: Binding affinity to wild-type human full length CDK3 (M1 to H305 residues) expressed in bacterial expression system assessed as residual binding level at 1 uM by Kinomescan method relative to control
Procedure, shortened: (§2)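 Active-site-directed KinomeScan competition binding panel covering 468 kinases, compound tested at 1 μM. Each readout is the kinase signal remaining with compound, expressed as a percentage of the DMSO control. […]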

[3] = target: Mitogen-activated protein kinase kinase kinase 4 (Homo sapiens) (UniProt Q9Y6R4); assay: Binding affinity to wild-type human partial length MAP3K4 (G1319 to E1608 residues) expressed in bacterial expression system assessed as residual binding level at 1 uM by Kinomescan method relative to control
[4] = target: Cyclin-dependent kinase-like 2 (Homo sapiens) (UniProt Q92772); assay: Binding affinity to wild-type human partial length CDKL2 (M1 to D327 residues) expressed in bacterial expression system assessed as residual binding level at 1 uM by Kinomescan method relative to control
Cyclin-dependent kinase-like 2 (Homo sapiens), sequence (Q92772 whole entry, the tested form may be a part): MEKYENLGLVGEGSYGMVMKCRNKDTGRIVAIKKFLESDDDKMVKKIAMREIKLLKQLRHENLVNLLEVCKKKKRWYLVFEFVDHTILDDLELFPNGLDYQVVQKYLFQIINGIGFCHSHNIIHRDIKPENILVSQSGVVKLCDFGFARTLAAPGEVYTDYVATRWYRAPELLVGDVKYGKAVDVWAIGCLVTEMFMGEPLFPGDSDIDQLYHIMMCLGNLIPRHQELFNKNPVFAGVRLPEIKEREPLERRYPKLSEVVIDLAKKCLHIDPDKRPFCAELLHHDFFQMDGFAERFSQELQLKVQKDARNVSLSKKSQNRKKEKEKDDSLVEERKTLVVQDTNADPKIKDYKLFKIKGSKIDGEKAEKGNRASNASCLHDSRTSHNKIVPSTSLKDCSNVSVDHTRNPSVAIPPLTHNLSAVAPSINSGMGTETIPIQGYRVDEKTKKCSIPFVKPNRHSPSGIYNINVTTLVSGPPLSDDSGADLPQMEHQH

[5] = target: Serine/threonine-protein kinase 16 (Homo sapiens) (UniProt O75716); assay: Binding affinity to wild-type human partial length STK16 (G11 to I305 residues) expressed in bacterial expression system assessed as residual binding level at 1 uM by Kinomescan method relative to control
[6] = target: Cyclin-dependent kinase 5 (Homo sapiens) (UniProt Q00535); assay: Binding affinity to wild-type human full length CDK5 (M1 to P292 residues) expressed in bacterial expression system assessed as residual binding level at 1 uM by Kinomescan method relative to control; procedure, shortened: as §2
Cyclin-dependent kinase 5 (Homo sapiens), sequence (Q00535 whole entry, looked up, the tested form may be a part): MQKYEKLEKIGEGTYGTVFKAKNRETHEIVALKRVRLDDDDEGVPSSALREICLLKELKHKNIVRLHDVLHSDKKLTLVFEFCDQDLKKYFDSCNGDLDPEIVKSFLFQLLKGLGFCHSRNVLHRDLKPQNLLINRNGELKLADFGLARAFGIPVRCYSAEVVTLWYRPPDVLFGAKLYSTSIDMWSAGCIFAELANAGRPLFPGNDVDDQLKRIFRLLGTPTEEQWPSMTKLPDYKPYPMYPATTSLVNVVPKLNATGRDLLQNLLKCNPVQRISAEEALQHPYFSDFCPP

[7] = target: Serine/threonine-protein kinase Nek3 (Homo sapiens) (UniProt P51956); assay: Binding affinity to wild-type human full length NEK3 (M1 to R506 residues) expressed in mammalian expression system assessed as residual binding level at 1 uM by Kinomescan method relative to control; procedure, shortened: as §1
Serine/threonine-protein kinase Nek3 (Homo sapiens), sequence (P51956 whole entry, the tested form may be a part): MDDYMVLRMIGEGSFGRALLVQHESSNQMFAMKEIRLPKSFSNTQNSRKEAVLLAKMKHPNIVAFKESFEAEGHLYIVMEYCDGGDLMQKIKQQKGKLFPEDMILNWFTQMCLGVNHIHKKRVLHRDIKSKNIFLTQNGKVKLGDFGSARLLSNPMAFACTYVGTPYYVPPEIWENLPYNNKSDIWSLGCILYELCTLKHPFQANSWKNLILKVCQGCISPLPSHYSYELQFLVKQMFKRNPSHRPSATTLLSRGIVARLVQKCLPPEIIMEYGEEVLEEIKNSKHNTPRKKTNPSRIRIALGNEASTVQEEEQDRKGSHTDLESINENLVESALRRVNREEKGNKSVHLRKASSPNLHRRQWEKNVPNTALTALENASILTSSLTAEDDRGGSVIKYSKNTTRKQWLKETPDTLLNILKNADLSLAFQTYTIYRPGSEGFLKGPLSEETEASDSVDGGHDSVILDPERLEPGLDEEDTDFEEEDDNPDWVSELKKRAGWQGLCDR

[8] = target: Dual specificity mitogen-activated protein kinase kinase; MEK1/2 (Homo sapiens) (UniProt P36507+Q02750); assay: Inhibition of MEK1/2 in human HCC827 cells assessed as blocking of MEK1/2 pulldown at 1 uM in presence of TL13-68 incubated for 2 hrs by Western blot analysis; type: cell-based
Procedure, shortened: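 H1975 or HCC827 cells treated with 1 μM compound or DMSO for 2 h, rinsed twice in cold PBS, and lysed in M-PER with protease/phosphatase inhibitors. Lysate rocked overnight at 4 °C with 1 μM TL13-68, then streptavidin pulldown with five cold washes. Bound kinases detected by Western blot. Two independent experiments.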

[9] = target: Vascular endothelial growth factor receptor 2 (Homo sapiens) (UniProt P35968); assay: Binding affinity to wild-type human partial length VEGFR2 (R787 to P1253 residues) expressed in mammalian expression system assessed as residual binding level at 1 uM by Kinomescan method relative to control
Vascular endothelial growth factor receptor 2 (Homo sapiens), sequence (P35968 whole entry, the tested form may be a part): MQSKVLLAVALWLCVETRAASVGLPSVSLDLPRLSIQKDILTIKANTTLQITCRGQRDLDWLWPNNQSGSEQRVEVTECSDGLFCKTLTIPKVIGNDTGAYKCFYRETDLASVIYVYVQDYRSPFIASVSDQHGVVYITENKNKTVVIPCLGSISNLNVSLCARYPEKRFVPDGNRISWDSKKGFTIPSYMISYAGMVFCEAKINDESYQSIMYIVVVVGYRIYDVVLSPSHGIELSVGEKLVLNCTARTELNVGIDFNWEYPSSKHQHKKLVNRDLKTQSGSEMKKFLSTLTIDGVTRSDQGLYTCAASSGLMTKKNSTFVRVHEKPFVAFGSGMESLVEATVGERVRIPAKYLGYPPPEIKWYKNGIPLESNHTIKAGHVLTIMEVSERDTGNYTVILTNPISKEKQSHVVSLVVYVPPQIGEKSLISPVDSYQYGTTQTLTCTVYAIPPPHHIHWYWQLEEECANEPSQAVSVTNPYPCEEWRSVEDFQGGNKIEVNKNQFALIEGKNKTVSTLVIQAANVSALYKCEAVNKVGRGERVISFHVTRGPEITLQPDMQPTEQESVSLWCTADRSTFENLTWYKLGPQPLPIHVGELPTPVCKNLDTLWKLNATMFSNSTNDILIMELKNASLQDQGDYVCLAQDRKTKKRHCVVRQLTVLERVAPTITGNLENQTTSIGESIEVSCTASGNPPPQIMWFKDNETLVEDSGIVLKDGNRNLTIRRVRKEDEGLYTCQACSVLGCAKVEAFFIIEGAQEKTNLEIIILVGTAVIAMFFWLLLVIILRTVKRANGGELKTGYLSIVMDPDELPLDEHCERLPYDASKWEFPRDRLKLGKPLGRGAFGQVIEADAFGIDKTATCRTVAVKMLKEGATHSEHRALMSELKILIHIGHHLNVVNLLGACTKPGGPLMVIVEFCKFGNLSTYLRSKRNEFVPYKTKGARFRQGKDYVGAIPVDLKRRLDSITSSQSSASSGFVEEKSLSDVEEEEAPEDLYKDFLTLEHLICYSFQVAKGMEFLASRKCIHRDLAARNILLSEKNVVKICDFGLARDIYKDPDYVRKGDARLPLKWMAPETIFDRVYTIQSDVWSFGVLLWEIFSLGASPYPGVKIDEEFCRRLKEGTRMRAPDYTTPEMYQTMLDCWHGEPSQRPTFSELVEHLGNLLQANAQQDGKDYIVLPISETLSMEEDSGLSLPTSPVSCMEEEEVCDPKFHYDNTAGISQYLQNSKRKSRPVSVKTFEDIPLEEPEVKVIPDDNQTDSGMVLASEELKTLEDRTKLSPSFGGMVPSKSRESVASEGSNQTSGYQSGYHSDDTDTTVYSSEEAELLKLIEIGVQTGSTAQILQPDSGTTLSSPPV
Procedure, shortened: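 Active site-directed competition binding panel (KinomeScan, 468 kinases). Test compound at 1 μM. Read-out is kinase binding remaining versus DMSO control, expressed as percent of control. Scores above 35% are treated as weak binding.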

[10] = target: Beta-adrenergic receptor kinase 1 (Homo sapiens) (UniProt P25098); assay: Binding affinity to wild-type human full length GRK2 (M1 to L689 residues) expressed in mammalian expression system assessed as residual binding level at 1 uM by Kinomescan method relative to control; procedure, shortened: as §2
Beta-adrenergic receptor kinase 1 (Homo sapiens), sequence (P25098 whole entry, the tested form may be a part): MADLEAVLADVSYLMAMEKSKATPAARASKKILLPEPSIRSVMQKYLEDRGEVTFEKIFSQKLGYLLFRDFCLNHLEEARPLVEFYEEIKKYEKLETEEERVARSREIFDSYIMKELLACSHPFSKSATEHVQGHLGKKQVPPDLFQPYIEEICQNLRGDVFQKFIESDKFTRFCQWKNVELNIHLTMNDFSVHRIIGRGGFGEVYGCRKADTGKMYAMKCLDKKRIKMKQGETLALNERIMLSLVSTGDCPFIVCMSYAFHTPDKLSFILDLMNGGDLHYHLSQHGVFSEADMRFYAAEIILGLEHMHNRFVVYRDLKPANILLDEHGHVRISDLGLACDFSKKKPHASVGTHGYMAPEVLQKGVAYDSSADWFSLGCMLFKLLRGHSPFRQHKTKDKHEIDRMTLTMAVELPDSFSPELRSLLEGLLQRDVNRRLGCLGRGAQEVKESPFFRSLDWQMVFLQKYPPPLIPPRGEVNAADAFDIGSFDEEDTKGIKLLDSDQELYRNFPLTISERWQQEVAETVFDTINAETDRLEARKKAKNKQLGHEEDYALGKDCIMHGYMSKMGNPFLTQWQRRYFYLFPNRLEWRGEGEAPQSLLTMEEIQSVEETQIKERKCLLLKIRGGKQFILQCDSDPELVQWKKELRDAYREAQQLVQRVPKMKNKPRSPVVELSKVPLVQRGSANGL

[11] = target: Cyclin-dependent kinase 11A (Homo sapiens) (UniProt Q9UQ88); assay: Binding affinity to wild-type human partial length CDC2L2 (D391 to K730 residues) expressed in bacterial expression system assessed as residual binding level at 1 uM by Kinomescan method relative to control
[12] = target: Serine/threonine-protein kinase TBK1 (Homo sapiens) (UniProt Q9UHD2); assay: Binding affinity to wild-type human full length TBK1 (M1 to L729 residues) expressed in mammalian expression system assessed as residual binding level at 1 uM by Kinomescan method relative to control; procedure, shortened: as §1
[13] = test system: Epidermal growth factor receptor (Homo sapiens), P00533 [G719S]; assay: Binding affinity to human partial length EGFR G719S mutant (R669 to V1011 residues) expressed in bacterial expression system assessed as residual binding level at 1 uM by Kinomescan method relative to control
Procedure, shortened: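 KinomeScan active site-directed competition binding panel (468 kinases), compound tested at 1 μM. Result expressed as remaining kinase signal versus DMSO control (percent of control).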

[14] = target: Hormonally up-regulated neu tumor-associated kinase (Homo sapiens) (UniProt P57058); assay: Binding affinity to wild-type human partial length HUNK (A31 to K354 residues) expressed in bacterial expression system assessed as residual binding level at 1 uM by Kinomescan method relative to control
[15] = target: Mitogen-activated protein kinase 3 (Homo sapiens) (UniProt P27361); assay: Binding affinity to wild-type human full length ERK1 (M1 to P379 residues) expressed in bacterial expression system assessed as residual binding level at 1 uM by Kinomescan method relative to control; procedure, shortened: as §2
Mitogen-activated protein kinase 3 (Homo sapiens), sequence (P27361 whole entry, the tested form may be a part): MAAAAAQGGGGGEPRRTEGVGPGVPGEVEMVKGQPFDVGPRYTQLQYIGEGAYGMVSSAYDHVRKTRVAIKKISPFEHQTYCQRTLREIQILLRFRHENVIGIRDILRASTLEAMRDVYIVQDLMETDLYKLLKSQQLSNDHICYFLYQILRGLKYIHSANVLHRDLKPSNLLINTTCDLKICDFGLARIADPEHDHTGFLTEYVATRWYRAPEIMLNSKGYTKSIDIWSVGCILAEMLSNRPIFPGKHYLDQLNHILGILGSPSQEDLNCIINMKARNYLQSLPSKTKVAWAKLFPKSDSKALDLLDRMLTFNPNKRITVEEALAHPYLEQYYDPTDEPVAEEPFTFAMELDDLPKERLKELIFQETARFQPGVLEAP

[16] = target: Dual serine/threonine and tyrosine protein kinase (Homo sapiens) (UniProt Q6XUX3); assay: Binding affinity to wild-type human full length RIPK5 (M1 to T929 residues) expressed in mammalian expression system assessed as residual binding level at 1 uM by Kinomescan method relative to control
Procedure, shortened: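 Active-site-directed competition binding screen across a 468-kinase panel, run with the test compound at 1 μM. The read-out is the kinase signal remaining relative to a DMSO control, reported as a percentage. […]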

[17] = target: Dual specificity testis-specific protein kinase 1 (Homo sapiens) (UniProt Q15569); assay: Binding affinity to wild-type human full length TESK1 (R37 to S626 residues) expressed in bacterial expression system assessed as residual binding level at 1 uM by Kinomescan method relative to control
Dual specificity testis-specific protein kinase 1 (Homo sapiens), sequence (Q15569 whole entry, looked up, the tested form may be a part): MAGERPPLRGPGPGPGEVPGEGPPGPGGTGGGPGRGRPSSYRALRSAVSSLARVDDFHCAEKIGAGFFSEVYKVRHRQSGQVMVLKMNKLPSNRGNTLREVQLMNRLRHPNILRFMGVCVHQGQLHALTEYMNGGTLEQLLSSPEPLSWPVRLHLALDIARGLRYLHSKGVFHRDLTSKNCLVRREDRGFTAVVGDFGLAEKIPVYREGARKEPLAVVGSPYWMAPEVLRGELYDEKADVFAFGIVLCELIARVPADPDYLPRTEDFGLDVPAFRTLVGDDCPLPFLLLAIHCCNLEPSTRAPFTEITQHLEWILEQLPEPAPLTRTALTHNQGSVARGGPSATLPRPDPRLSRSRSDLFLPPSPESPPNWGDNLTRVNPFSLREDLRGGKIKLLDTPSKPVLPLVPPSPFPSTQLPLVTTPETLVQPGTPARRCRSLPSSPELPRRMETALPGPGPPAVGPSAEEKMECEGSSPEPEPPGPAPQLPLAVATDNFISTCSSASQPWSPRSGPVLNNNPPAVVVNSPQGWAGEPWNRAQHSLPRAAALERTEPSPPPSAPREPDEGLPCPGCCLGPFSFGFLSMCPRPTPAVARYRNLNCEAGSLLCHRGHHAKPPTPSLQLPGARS

[18] = target: Serine/threonine-protein kinase MARK2 (Homo sapiens) (UniProt Q7KZI7); assay: Binding affinity to wild-type human partial length MARK2 (M1 to R450 residues) expressed in bacterial expression system assessed as residual binding level at 1 uM by Kinomescan method relative to control
[19] = target: Tyrosine-protein kinase Lck (Homo sapiens) (UniProt P06239); assay: Binding affinity to wild-type human partial length LCK (R207 to P509 residues) expressed in bacterial expression system assessed as residual binding level at 1 uM by Kinomescan method relative to control
Tyrosine-protein kinase Lck (Homo sapiens), sequence (P06239 2-509 limits assumed): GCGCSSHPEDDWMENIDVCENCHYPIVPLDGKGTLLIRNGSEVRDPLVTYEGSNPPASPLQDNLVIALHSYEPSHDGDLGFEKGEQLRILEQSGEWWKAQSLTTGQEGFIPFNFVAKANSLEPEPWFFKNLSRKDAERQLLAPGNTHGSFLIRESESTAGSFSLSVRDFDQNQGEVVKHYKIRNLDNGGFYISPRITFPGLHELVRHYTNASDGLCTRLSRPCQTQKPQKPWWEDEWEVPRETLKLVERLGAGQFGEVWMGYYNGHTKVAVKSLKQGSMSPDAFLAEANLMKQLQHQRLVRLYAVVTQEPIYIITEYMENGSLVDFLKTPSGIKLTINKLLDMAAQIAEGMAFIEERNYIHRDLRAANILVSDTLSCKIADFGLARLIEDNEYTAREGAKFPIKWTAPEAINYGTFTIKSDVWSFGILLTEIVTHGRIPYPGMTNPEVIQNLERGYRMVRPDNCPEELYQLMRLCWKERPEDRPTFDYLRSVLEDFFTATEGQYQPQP
Procedure, shortened: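 Active-site-directed competition binding panel of 468 kinases (KinomeScan), compound at 1 μM. The read-out is kinase remaining bound, given as a percentage of the DMSO control. […]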

Structure (SMILES): C=CC(=O)Nc1ccccc1Nc1nc(Nc2ccc(N3CCN(C)CC3)cc2)ncc1C(=O)Nc1c(C)cccc1Cl
- Activity [1]: 96%
- Activity [2]: 100%
- Activity [3]: 65%
- Activity [4]: 100%
- Activity [5]: 100%
- Activity [6]: 100%
- Activity [7]: 88%
- inhibition [8]: inactive
- Activity [9]: 94%
- Activity [10]: 85%
- Activity [11]: 100%
- Activity [12]: 70%
- Activity [13]: 95%
- Activity [14]: 100%
- Activity [15]: 100%
- Activity [16]: 100%
- Activity [17]: 100%
- Activity [18]: 100%
- Activity [19]: 0.25%
